For assay [1], the system named is Platelet. Kind of assay: Inhibition of ADP-induced platelet aggregation in human platelet rich plasma. The class given is functional. In a few lines:
(§1)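 Citrated human venous blood spun 800 rpm 15 min at 21 °C for PRP, platelets adjusted to 230000 µL-1 with PPP. PRP preincubated with compound (final 10 µM–1 mM, 0.5% DMSO) 5 min at 37 °C with stirring, then 10 µM final ADP or epinephrine. Turbidimetric (Born) transmittance at 640 nm over 5 min. IC50 from sigmoid fit, ≥3 determinations in duplicate, mean ± SEM.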

For assay [2], the system named is Platelet. Kind of assay: Inhibition of epinephrine-induced platelet aggregation in human platelet rich plasma. It is filed as functional. The gist of the method:
as §1

The target of assay [3] is T1, Coagulation factor X (Homo sapiens, UniProt P00742). The assay is described as follows: Inhibition of human factor 10a at 250 uM by amydolitic assay. The gist of the method:
(§2)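 Human factor Xa (2 nM) in 10 mM Tris pH 8, 0.15 M NaCl, 0.1% PEG 6000, preincubated 30 min at 25 °C with compound (final 10 nM–0.25 mM, ≤2% DMSO). Started with 0.04 mM S-2765; p-nitroanilide release at 405 nm for 5 min, 25 °C. Initial velocities give IC50 (≥3 determinations), Ki by Cheng-Prusoff.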

The target of the next assay is Prothrombin (Bos taurus) (UniProt P00735). The assay is described as follows: Inhibition of bovine factor 2a at 250 uM by amydolitic assay. The gist of the method: (§3)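 Bovine thrombin (0.41 U/mL) in 10 mM Tris pH 8 with 0.15 M NaCl and 0.1% PEG 6000, compound (final 10 nM–0.25 mM, ≤2% DMSO) for 30 min at 25 °C, then 0.050 mM S-2238.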
Assay [4] deals with T1, Coagulation factor X. Kind of assay: Inhibition of human factor 10a by amydolitic assay. The gist of the method:
as §2

For the next assay, the target named is Prothrombin (Bos taurus, UniProt P00735). The assay is described as follows: Inhibition of bovine factor 2a by amydolitic assay. The gist of the method: as §3
Assay [5] is described as follows: Inhibition of bovine alpha-chymotrypsin by amydolitic assay. Also noted: species or system Bos taurus. The gist of the method:
(§4)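 Bovine α-chymotrypsin (0.4 µg/mL) in 50 mM Tris pH 7.5 with 50 mM CaCl2, incubated with compound (final 10 nM–0.25 mM) or DMSO 10 min at 25 °C. Substrate 0.185 mM N-succinyl-Ala-Ala-Pro-Phe-p-nitroanilide added; 405 nm read 5 min at 25 °C. Initial-rate IC50 (≥3 determinations) converted to Ki by Cheng-Prusoff.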

Assay [6] deals with Plasma. The assay is described as follows: Anticoagulant activity in human plasma assessed as effect on double the activated partial thromboplastin time upto 1 mM. The class given is functional, cell-free. In a few lines:
(§5)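 Pooled lyophilized human plasma with aPTT reagent and 0.025 mol/L CaCl2; inhibitor or solvent at increasing concentrations incubated with plasma 3 min at 37 °C. Clotting time read on a coagulometer against control plasma, triplicate measurements; concentration giving 2-fold aPTT prolongation calculated from concentration-response curves.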

The species named for a further assay is Bos taurus. The assay is described as follows: Inhibition of bovine alpha-chymotrypsin at 250 uM by amydolitic assay. In a few lines:
as §4

Assay [7] has as its system Plasma. Kind of assay: Anticoagulant activity in human plasma assessed as concentration required to double the activated partial thromboplastin time. It is filed as functional. In a few lines:
as §5

Data on 28 compounds can be found in ChEMBL document CHEMBL1140910, “Fluorinated benzyloxyphenyl piperidine-4-carboxamides with dual function against thrombosis: inhibitors of factor Xa and platelet aggregation” (J Med Chem, 2009).

Active and inactive are the calls of the source. The calls are words filed in the database; no cut-off is given here.

T1 sequence (P00742 41-179 limits assumed): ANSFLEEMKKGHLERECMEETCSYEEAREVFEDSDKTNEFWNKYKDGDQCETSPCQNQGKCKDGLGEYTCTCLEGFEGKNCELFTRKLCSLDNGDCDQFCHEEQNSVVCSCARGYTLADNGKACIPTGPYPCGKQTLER
T1 sequence (P00742 235-488 limits assumed): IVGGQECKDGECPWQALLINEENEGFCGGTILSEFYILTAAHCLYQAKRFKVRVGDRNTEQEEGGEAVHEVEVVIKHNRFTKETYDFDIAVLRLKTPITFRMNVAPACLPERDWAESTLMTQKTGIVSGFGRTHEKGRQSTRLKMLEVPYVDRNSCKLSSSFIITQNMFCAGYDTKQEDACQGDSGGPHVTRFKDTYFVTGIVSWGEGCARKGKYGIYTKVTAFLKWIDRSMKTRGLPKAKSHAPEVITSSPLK

As for `O=C(Nc1ccc(OCc2ccc(F)cc2)cc1)C1CCCNC1` (centres undefined), the IC50 in the assay with Platelet [1] is 116 µM; with Platelet [2], 90 µM. Further, the inhibition against Coagulation factor X [3] and against Prothrombin (Bos taurus) was below 30% each time.
As to `N=C(N)N1CCCC(C(=O)Nc2cccc(OCc3ccc(-c4ccccc4)cc3)c2)C1` (centres undefined), the IC50 in the assay with Platelet [1] is above 1000 µM. Further, the Ki on Coagulation factor X [4] worked out at 2 µM; on Prothrombin, 31.3 µM.
`O=C(Nc1cccc(OCc2ccc(-c3cccc(F)c3F)cc2)c1)C1CCNCC1`: the Ki was found to be 0.548 µM at Coagulation factor X [4] and 60 µM in assay [5]. The same compound showed an inhibition at Prothrombin (Bos taurus) below 30%.
As to `O=C(Nc1ccc(OCc2ccc(-c3ccccc3)cc2)cc1)C1CCNCC1`, half-maximal inhibition with Platelet [1] (IC50) was put at 135 µM. This compound also had a Ki at Coagulation factor X [4] of 126 µM. At Prothrombin (Bos taurus), the inhibition was below 30%.
Consider `O=C(Nc1cccc(OCc2ccccc2)c1)C1CCNCC1`, for which the outcome in the assay on Plasma [6] was inactive. Besides, in the assay on Platelet [1], the IC50 was 229 µM. In addition, the inhibition against Coagulation factor X [3] and on Prothrombin (Bos taurus) was below 30% each time.
On Coagulation factor X [4], `O=C(Nc1cccc(OCc2ccc(-c3cc(F)ccc3F)cc2)c1)C1CCNCC1` gave a Ki of 1.27 µM. Moreover, the inhibition against Prothrombin (Bos taurus) and in the assay filed under Bos taurus was below 30% throughout.
In the case of `O=C(Nc1cccc(OCc2ccc(F)cc2)c1)C1CCCNC1` (centres undefined), the concentration for half-maximal inhibition (IC50) in the assay on Platelet [1] was 103 µM; in the assay on Platelet [2], 70 µM. The compound further gave a Ki on Coagulation factor X [4] of 260 µM. In addition, the inhibition on Prothrombin (Bos taurus) is below 30%.
Turning to `O=C(Nc1cccc(OCc2ccc(F)cc2)c1)C1CCNCC1`, the values for the IC50 in the assay with Platelet [1] and in the assay on Platelet [2] were 68 µM and 36 µM, respectively. Also, the inhibition on Coagulation factor X [3] and against Prothrombin (Bos taurus) was below 30% each time.
Take `O=C(Nc1cccc(OCc2ccc(-c3cc(F)cc(F)c3)cc2)c1)C1CCNCC1`: the IC50 turned out to be 27.8 µM in the assay with Platelet [1] and 17 µM in the assay on Platelet [2]. The Ki came to 0.13 µM at Coagulation factor X [4] and 60.3 µM in assay [5]. The compound also had an inhibition against Prothrombin (Bos taurus) below 30%. For the same compound, the 2PT in the assay on Plasma [7] was 190 µM.
In the assay on Platelet [1], `O=C(Nc1cccc(OCc2ccc(-c3ccc(C(F)(F)F)cc3)cc2)c1)C1CCNCC1` registered an IC50 of 65.7 µM. At Coagulation factor X [4], this compound gave a Ki of 0.057 µM. Besides, the inhibition against Prothrombin (Bos taurus) and in the assay filed under Bos taurus was below 30% each time. Moreover, the 2PT in the assay on Plasma [7] is 140 µM.
In the assay with Platelet [1], `O=C(Nc1cccc(OCc2ccc(-c3cc(F)c(F)c(F)c3)cc2)c1)C1CCNCC1` showed an IC50 of 76.7 µM. Moreover, the Ki on Coagulation factor X [4] was 0.666 µM. In addition, the inhibition against Prothrombin (Bos taurus) and in the assay listed under Bos taurus was below 30% in each case.
With `N=C(N)N1CCC(C(=O)Nc2cccc(OCc3ccc(F)cc3)c2)CC1`, the IC50 with Platelet [1] was found to be 768 µM. The Ki on Coagulation factor X [4] came to 33.8 µM; at Prothrombin, 20.8 µM.
In the case of `N=C(N)N1CCCC(C(=O)Nc2cccc(OCc3ccc(F)cc3)c2)C1` (centres undefined), the IC50 in the assay with Platelet [1] is 274 µM. Moreover, the values for the Ki on Coagulation factor X [4] and at Prothrombin were 57 µM and 160 µM, respectively.
`O=C(Nc1cccc(OCc2ccc(-c3ccc(F)cc3F)cc2)c1)C1CCNCC1` gave an IC50 with Platelet [1] of 98.8 µM. In addition, the Ki is 0.512 µM on Coagulation factor X [4] and 54 µM on Prothrombin. The same compound had an inhibition in the assay listed under Bos taurus below 30%.
On to `O=C(Nc1cccc(OCc2ccc(-c3ccccc3)cc2)c1)C1CCCNC1` (centres undefined), for which the IC50 in the assay on Platelet [1] was determined as 153 µM; in the assay with Platelet [2] it was 87 µM. This compound gave a Ki at Coagulation factor X [4] of 2.5 µM. At Prothrombin (Bos taurus), the inhibition was below 30%.
In the assay on Platelet [1], `O=C(Nc1cccc(OCc2ccc(-c3ccccc3F)cc2)c1)C1CCNCC1` displayed an IC50 of 62.7 µM. Further, the affinity on Coagulation factor X [4], expressed as Ki, was 0.767 µM. The inhibition against Prothrombin (Bos taurus) and in the assay listed under Bos taurus was below 30% each time.
With `O=C(Nc1cccc(OCc2ccc(-c3cccc(F)c3)cc2)c1)C1CCNCC1`, the IC50 with Platelet [1] came out at 34.7 µM; with Platelet [2], 14.4 µM. For the same compound, the Ki at Coagulation factor X [4] was found to be 0.177 µM; in assay [5] it was 31 µM. Also, the inhibition against Prothrombin (Bos taurus) was below 30%. Besides, the 2PT in the assay on Plasma [7] is 205 µM.
Consider `O=C(Nc1ccc(OCc2ccc(F)cc2)cc1)C1CCNCC1`, for which the IC50 was found to be 121 µM with Platelet [1] and 93 µM with Platelet [2]. The inhibition on Coagulation factor X [3] and against Prothrombin (Bos taurus) was below 30% each time.
Consider `CCCCCCOc1cccc(NC(=O)C2CCCNC2)c1` (centres undefined), for which 113 µM corresponded to half-maximal inhibition in the assay with Platelet [1] (IC50). In addition, the inhibition against Coagulation factor X [3] and on Prothrombin (Bos taurus) was below 30% throughout.
As to `O=C(Nc1ccc(OCc2ccc(-c3ccccc3)cc2)cc1)C1CCCNC1` (centres undefined), in the assay with Platelet [1], half-maximal inhibition (IC50) required 125 µM. Moreover, the inhibition at Coagulation factor X [3] and at Prothrombin (Bos taurus) was below 30% in each case.
Consider `O=C(Nc1cccc(OCc2ccc(-c3ccc(F)cc3)cc2)c1)C1CCNCC1`, for which the IC50 in the assay on Platelet [1] came to 35 µM; in the assay on Platelet [2], 19 µM. Moreover, affinity on Coagulation factor X [4] was put at a Ki of 3.87 µM. Further, the inhibition on Prothrombin (Bos taurus) and in the assay listed under Bos taurus was below 30% each time.
In the assay on Platelet [1], `O=C(Nc1cccc(OCc2ccccc2)c1)C1CCCNC1` (centres undefined) displayed an IC50 of 128 µM. Moreover, the inhibition against Coagulation factor X [3] and on Prothrombin (Bos taurus) was below 30% in each case.
For the compound `COc1ccc(NC(=O)C2CCCNC2)cc1` (centres undefined), the IC50 in the assay on Platelet [1] turned out to be 983 µM.
In the case of `O=C(Nc1cccc(OCc2ccc(-c3c(F)cc(F)cc3F)cc2)c1)C1CCNCC1`, the values for the Ki at Coagulation factor X [4] and at Prothrombin were 9.47 µM and 26.7 µM, respectively. Further, the inhibition in the assay filed under Bos taurus was below 30%.
Consider `N=C(N)N1CCC(C(=O)Nc2cccc(OCc3ccc(-c4ccccc4)cc3)c2)CC1`, for which the IC50 amounted to 400 µM in the assay with Platelet [1] and 244 µM in the assay on Platelet [2]. The values for the Ki at Coagulation factor X [4] and on Prothrombin were 5.2 µM and 40.4 µM, respectively.
For the compound `CCCCCCOc1ccc(NC(=O)C2CCCNC2)cc1` (centres undefined), the IC50 amounted to 85 µM in the assay on Platelet [1] and 43 µM with Platelet [2]. Further, the inhibition at Coagulation factor X [3] and against Prothrombin (Bos taurus) was below 30% each time.
In the case of `O=C(Nc1cccc(OCc2ccc(-c3ccccc3)cc2)c1)C1CCNCC1`, the IC50 was found to be 111 µM with Platelet [1] and 54 µM in the assay with Platelet [2]. For the same compound, the Ki on Coagulation factor X [4] is 1 µM. Also, the inhibition against Prothrombin (Bos taurus) is below 30%.
Turning to `O=C(Nc1cccc(OCc2ccc(-c3c(F)cccc3F)cc2)c1)C1CCNCC1`, the Ki at Coagulation factor X [4] was 1.45 µM. Besides, the inhibition at Prothrombin (Bos taurus) and in the assay filed under Bos taurus was below 30% each time.
